Reference: article PMC8518898 (Journal of Clinical Pharmacology, 2021)
Entries after “also recorded” stand apart in the source; their conditions may differ. Where two headings read alike, the source gives them in different places. Marks after values point to notes of the source that are not given here.

Tests used:
[1] = ref data on file; cited from earlier work
[2] = single oral dose 200-mg abrocitinib/80 μg (500 nCi) [14C]; ref data on file; cited from earlier work
JAK3 = conditions: metabolites; ref data on file; cited from earlier work
[3] = biological target: IFN‐α signaling (JAK1/TYK2 kinase dimer); conditions: read-out: In vitro whole blood IFN‐α IC50, ref data on file; cited from earlier work
JAK2 = conditions: metabolites; ref data on file; cited from earlier work
JAK1 = conditions: ref data on file; cited from earlier work
[4] = ref data on file; cited from earlier work; remark: listed apart in the source
[5] = Phase 1 hepatic impairment study; assay type: in vivo, human; conditions: for MRAUCinf (ratio of metabolite to abrocitinib for AUCinf) / tmax / AUCinf / AUClast / Cmax / AUC(0-inf) / AUC(0-t): single 200-mg oral dose of abrocitinib; for MRAUCinf (ratio of metabolite to abrocitinib for AUCinf) / AUCinf / AUClast / Cmax / AUC(0-inf) / AUC(0-t): geometric mean (geometric %CV); for tmax: median (range); for AUC(0-inf): AUCinf; for AUC(0-t): AUClast
tyrosine kinase 2 (TYK2) = conditions: metabolites; ref data on file; cited from earlier work
[6] = system: IFN‐α signaling (JAK1/TYK2 kinase dimer); assay: In vitro whole blood inhibition of IFN-α signaling; assay type: cell-based; conditions: read-out: unbound IC50 (IC50,u) of IFN‐α signaling; IC50,u = IC50 × [fu / (blood/plasma ratio)]
[7] = up to 800-mg single dose, repeated total daily doses up to 400 mg; cited from earlier work
[8] = ref data on file; cited from earlier work; remark: listed apart in the source
[9] = once daily 100 mg or 200 mg; cited from earlier work
[10] = Phase 1 hepatic impairment study; assay type: in vivo, human
Outline: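 Single oral dose after an overnight fast, 8 subjects per hepatic function group. Adverse events, vital signs, physical exams, 12-lead ECGs and safety laboratory tests were assessed up to 72 h post-dose. Treatment-emergent events were scored for incidence, severity and causality. Clinically significant lab abnormalities or ongoing events were followed up by telephone or onsite visit at 28–35 days.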

[11] = cited from earlier work
[12] = mild hepatic impairment compared to normal hepatic function
[13] = mild hepatic impairment, plasma
[14] = moderate hepatic impairment compared to normal hepatic function
[15] = moderate hepatic impairment, plasma
[16] = normal hepatic function, plasma
[17] = human, plasma, po, 200 mg, mild hepatic impairment
[18] = human, plasma, po, 200 mg, moderate hepatic impairment
[19] = human, plasma, po, 200 mg, normal hepatic function

Compound: CN(c1ncnc2[nH]ccc12)C1CC(NS(=O)(=O)CCCO)C1 (stereo not drawn) [M1]
- fraction unbound in plasma (fu) [1]: 0.63
- share of circulating species [2]: 11%
- JAK1 enzyme kinase selectivity over JAK3 (JAK3): > 230 fold
- IC50 [3]: 296 nM
- JAK1 enzyme kinase selectivity over JAK2 (JAK2): approximately 26 fold
- pharmacological activity of metabolite (JAK1): active metabolites
- blood/plasma ratio [4]: 1.13
- unadjusted geometric mean ratio for MRAUCinf [5, 12]: 0.239
- MRAUCinf (ratio of metabolite to abrocitinib for AUCinf) ([5]; mild hepatic impairment): 0.05 (54)
- tmax ([5]; mild hepatic impairment): 1.50 (1.00‐4.00) h
- AUCinf [5, 13]: 357.6 (49) ng • h/mL
- AUClast [5, 13]: 338.1 (52) ng • h/mL
- Cmax [5, 13]: 56.3 (54) ng/mL
- unadjusted geometric mean ratio for MRAUCinf [5, 14]: 0.320
- MRAUCinf (ratio of metabolite to abrocitinib for AUCinf) ([5]; moderate hepatic impairment): 0.06 (111)
- tmax ([5]; moderate hepatic impairment): 2.00 (1.00‐3.00) h
- AUCinf [5, 15]: 552.7 (51) ng • h/mL
- AUClast [5, 15]: 534.9 (52) ng • h/mL
- Cmax [5, 15]: 68.9 (57) ng/mL
- MRAUCinf (ratio of metabolite to abrocitinib for AUCinf) ([5]; normal hepatic function): 0.19 (100)
- tmax ([5]; normal hepatic function): 2.00 (1.00‐3.00) h
- AUCinf [5, 16]: 1120 (28) ng • h/mL
- AUClast [5, 16]: 1102 (29) ng • h/mL
- Cmax [5, 16]: 241.5 (50) ng/mL
- JAK1 enzyme kinase selectivity over TYK2 (tyrosine kinase 2 (TYK2)): ~74 fold
- IC50 [6]: 165 nM

Compound: CCCS(=O)(=O)N[C@H]1C[C@@H](N(C)c2ncnc3[nH]ccc23)C1 [abrocitinib, N‐{cis‐3‐[Methyl(7H‐pyrrolo[2,3‐d]pyrimidin‐4‐yl)amino]cyclobutyl}propane‐1‐sulfo namide]
- safety and tolerability of higher doses [7]: safe and well tolerated
- share of circulating species [2]: 26%
- absolute oral bioavailability [8]: 60%
- fraction absorbed [8]: 91%
- efficacy and tolerability in moderate to severe atopic dermatitis [9]: effective and well tolerated; also recorded: safe and efficacious
- subjects with laboratory abnormality leukocyte esterase (≥1) ([10]; mild hepatic impairment): 4 subjects
- subjects reporting diarrhea ([10]; mild hepatic impairment (25%)): 2 subjects
- subjects reporting headache ([10]; mild hepatic impairment (25%)): 2 subjects
- subjects with treatment-emergent adverse events ([10]; mild hepatic impairment (N = 8)): 3 subjects
- subjects with laboratory abnormality leukocyte esterase (≥1) ([10]; moderate hepatic impairment): 5 subjects
- subjects reporting adverse events ([10]; moderate hepatic impairment (N = 8)): No subjects
- subjects with laboratory abnormality leukocyte esterase (≥1) ([10]; normal hepatic function): 1 subject
- safety and tolerability ([10]; single 200-mg oral dose, all 3 hepatic function groups): generally safe and well tolerated
- AUC(0-inf) [5, 17]: 7450 ng·h/mL
- AUC(0-inf) [5, 18]: 8600 ng·h/mL
- AUC(0-inf) [5, 19]: 5590 ng·h/mL
- AUC(0-t) [5, 17]: 7430 ng·h/mL
- AUC(0-t) [5, 18]: 8550 ng·h/mL
- AUC(0-t) [5, 19]: 5550 ng·h/mL
- Cmax ([5]; human, plasma, po, 200 mg, Cmax, mild hepatic impairment): 1280 ng/mL
- Cmax ([5]; human, plasma, po, 200 mg, Cmax, moderate hepatic impairment): 1430 ng/mL
- Cmax ([5]; human, plasma, po, 200 mg, Cmax, normal hepatic function): 1350 ng/mL
- tmax ([5]; human, plasma, po, 200 mg, tmax, mild hepatic impairment): 2 h
- tmax ([5]; human, plasma, po, 200 mg, tmax, moderate hepatic impairment): 1 h
- tmax ([5]; human, plasma, po, 200 mg, tmax, normal hepatic function): 2 h
- increase in AUCinf [5, 12]: ≈ 33.3%
- effect of hepatic impairment on PK and safety ([5]; mild or moderate hepatic impairment): no clinically relevant effect
- increase in AUCinf [5, 14]: ~54.0%
- median tmax ([11]; healthy subjects, suspension, doses of 3 to 200 mg): < 1 h
- increases in Cmax and AUCτ with increasing dose ([11]; multiple dose, total daily dose 30 mg up to 400 mg): greater than proportional
- increases in AUCinf, dose proportionality ([11]; single doses 400 and 800 mg): greater than dose proportional
- Cmax dose proportionality ([11]; single-dose range 3 to 800 mg): increased proportionally with dose

Compound: C[C@H](O)CS(=O)(=O)NC1CC(N(C)c2ncnc3[nH]ccc23)C1 (stereo partly drawn) [M2]
- fraction unbound in plasma (fu) [1]: 0.71
- share of circulating species [2]: 12%
- JAK1 enzyme kinase selectivity over JAK3 (JAK3): > 559 fold
- IC50 [3]: 90.5 nM
- JAK1 enzyme kinase selectivity over JAK2 (JAK2): 49 fold
- pharmacological activity of metabolite (JAK1): active metabolites
- blood/plasma ratio [4]: 1.27
- unadjusted geometric mean ratio for MRAUCinf [5, 12]: 0.680
- MRAUCinf (ratio of metabolite to abrocitinib for AUCinf) ([5]; mild hepatic impairment): 0.15 (25)
- tmax ([5]; mild hepatic impairment): 2.50 (1.00‐4.00) h
- AUCinf [5, 13]: 1178 (22) ng • h/mL
- AUClast [5, 13]: 1081 (25) ng • h/mL
- Cmax [5, 13]: 139.9 (29) ng/mL
- unadjusted geometric mean ratio for MRAUCinf [5, 14]: 0.655
- MRAUCinf (ratio of metabolite to abrocitinib for AUCinf) ([5]; moderate hepatic impairment): 0.15 (78)
- tmax ([5]; moderate hepatic impairment): 2.00 (2.00‐4.00) h
- AUCinf [5, 15]: 1309 (38) ng • h/mL
- AUClast [5, 15]: 1192 (43) ng • h/mL
- Cmax [5, 15]: 119.2 (43) ng/mL
- MRAUCinf (ratio of metabolite to abrocitinib for AUCinf) ([5]; normal hepatic function): 0.22 (56) ^b
- tmax ([5]; normal hepatic function): 2.00 (1.00‐3.00) h
- AUCinf [5, 16]: 1519 (36) ^b ng • h/mL
- AUClast [5, 16]: 1395 (35) ng • h/mL
- Cmax [5, 16]: 253.1 (40) ng/mL
- JAK1 enzyme kinase selectivity over TYK2 (tyrosine kinase 2 (TYK2)): 68 fold
- IC50 [6]: 50.6 nM
